Source: ChEMBL document CHEMBL2407032, “Structural modification of pantothenamides counteracts degradation by pantetheinase and improves antiplasmodial activity” (ACS Med Chem Lett, 2013)

Experiments:
[1] = tested on: Plasmodium falciparum; experiment: Antiplasmodial activity against intraerythrocytic Plasmodium falciparum 3D7 infected in human erythrocytes in heat treated RPMI-1640 culture medium assessed as parasite growth inhibition after 96 hrs by microscopic analysis; assay type: functional, organism-based; settings: 3D7, 96 h
Outline: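 3D7 ring-stage-initiated cultures in erythrocytes, grown 96 h in aged Albumax-complete RPMI. The medium was heat-treated for a prolonged time to reduce pantetheinase activity and held 1 μM pantothenic acid. IC50 from concentration-response. Mean ± SEM (or range/2) of at least two independent experiments, each in triplicate.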

[2] = tested on: Plasmodium falciparum; experiment: Antiplasmodial activity against intraerythrocytic Plasmodium falciparum 3D7 infected in human erythrocytes in fresh RPMI-1640 culture medium assessed as parasite growth inhibition after 96 hrs by microscopic analysis; assay type: functional, organism-based; settings: 3D7, 96 h
Outline: (§1)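 3D7 parasites in erythrocytes, started mostly at ring stage, grown 96 h in freshly prepared Albumax-complete RPMI (pantetheinase active) with 1 μM pantothenic acid. IC50 from concentration-response. Mean ± SEM (or range/2) of at least two independent experiments, each in triplicate.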

[3] = tested on: pantetheinase; experiment: Drug metabolism of the compound assessed as compound hydrolysis at 200 uM after 10 mins by fluorescence assay in presence of recombinant human pantetheinase; assay type: physicochemical; settings: read-out: Drug metabolism
[4] = tested on: Jurkat; experiment: Cytotoxicity against human Jurkat cells after 96 hrs by SYBR green assay in presence of pantothenic acid; assay type: cell-based
Outline: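 Human leukemic T-cell line grown 96 h in medium with 1 μM pantothenic acid. IC50 from concentration-response profiles. Means ± SEM of three independent experiments performed in triplicate.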

[5] = Selectivity index, ratio of IC50 for human Jurkat cells to IC50 for intraerythrocytic Plasmodium falciparum 3D7 infected in human erythrocytes in fresh RPMI-1640 culture medium; assay type: toxicity, cell-based; settings: read-out: Ratio IC50
[6] = tested on: Plasmodium falciparum; experiment: Antiplasmodial activity against intraerythrocytic Plasmodium falciparum 3D7 infected in human erythrocytes in fresh RPMI-1640 culture medium assessed as parasite growth inhibition after 96 hrs by microscopic analysis in presence of pantetheinase; assay type: functional, organism-based; settings: 3D7, 96 h; outline: as §1

| SMILES | metabolised at 10 min, 200 µM [3] | IC50 [1] | IC50 [2] | IC50 [4] | selectivity ratio [5] | IC50 [6] |
| --- | --- | --- | --- | --- | --- | --- |
| COc1cccc(CNC(=O)CCNC(=O)[C@H](O)C(C)(C)CO)c1 | – | > 200 µM | > 200 µM | – | – | – |
| COc1ccc(CNC(=O)CCCNC(=O)[C@H](O)C(C)(C)CO)cc1 | 5% | 10 µM | 9.5 µM | – | – | > 200 µM |
| COc1cccc(CNC(=O)CCCNC(=O)[C@H](O)C(C)(C)CO)c1 | 5% | 22 µM | 21 µM | – | – | > 200 µM |
| CC(C)(CO)[C@@H](O)C(=O)NCCCC(=O)NCc1ccc2c(c1)OCO2 | 5% | – | 2.4 µM | 23 µM | 9 | 88 µM |
| CC(C)(CO)[C@@H](O)C(=O)NCCCC(=O)NCc1ccc(OC(F)(F)F)cc1 | 5% | 4.9 µM | 6.3 µM | – | – | > 200 µM |
| CC(C)(CO)[C@@H](O)C(=O)NCCCC(=O)NCc1ccc(C(F)(F)F)cc1 | 5% | – | – | – | – | – |
| CC(C)(CO)[C@@H](O)C(=O)NCCCC(=O)NCc1cccc(C(F)(F)F)c1 | 5% | – | – | – | – | – |
| CN(C)c1cccc2c(S(=O)(=O)NCCCCCNC(=O)CCCNC(=O)[C@H](O)C(C)(C)CO)cccc12 | 5% | – | – | – | – | – |
| CC(C)(CO)[C@@H](O)C(=O)NCC(=O)NCc1ccc2c(c1)OCO2 | 5% | – | 53 µM | – | – | > 200 µM |
| CC(C)(CO)[C@@H](O)C(=O)NCC(=O)NCc1ccc(OC(F)(F)F)cc1 | 5% | 64 µM | 71 µM | – | – | > 200 µM |
| CC(C)(CO)[C@@H](O)C(=O)NCC(=O)NCc1ccc(C(F)(F)F)cc1 | 5% | 45 µM | 48 µM | – | – | 57 µM |
| CC(C)(CO)[C@@H](O)C(=O)NCC(=O)NCc1cccc(C(F)(F)F)c1 | 5% | 116 µM | 89 µM | – | – | 177 µM |
| CCCCNC(=O)CCNC(=O)[C@H](O)C(C)(C)CO | – | – | > 200 µM | – | – | – |
| CCCCCCNC(=O)CCNC(=O)[C@H](O)C(C)(C)CO | – | 0.55 µM | 134 µM | – | – | – |
| CCCCCCCNC(=O)CCNC(=O)[C@H](O)C(C)(C)CO | – | – | > 200 µM | – | – | – |
| CC(C)CNC(=O)CCNC(=O)[C@H](O)C(C)(C)CO | – | 1.1 µM | 200 µM | – | – | – |

| SMILES | metabolised at 10 min, 200 µM [3] | IC50 [1] | IC50 [2] | IC50 [4] | selectivity ratio [5] | IC50 [6] |
| --- | --- | --- | --- | --- | --- | --- |
| CC(C)CCNC(=O)CCNC(=O)[C@H](O)C(C)(C)CO | – | – | > 200 µM | – | – | – |
| CC(C)(CO)[C@@H](O)C(=O)NCCC(=O)NCC1CC1 | – | – | 149 µM | – | – | – |
| CC(C)(CO)[C@@H](O)C(=O)NCCC(=O)NCC1CCCCC1 | – | > 200 µM | > 200 µM | – | – | – |
| CCSCCNC(=O)CCNC(=O)[C@H](O)C(C)(C)CO | – | 0.28 µM | 87 µM | – | – | – |
| CSCCCNC(=O)CCNC(=O)[C@H](O)C(C)(C)CO | – | 0.23 µM | 143 µM | – | – | – |
| CC(C)(CO)[C@@H](O)C(=O)NCCC(=O)NCCc1ccccc1 | – | 0.02 µM | 53 µM | – | – | – |
| CC(C)(CO)[C@@H](O)C(=O)NCCC(=O)NCc1ccccc1 | – | > 200 µM | > 200 µM | – | – | – |
| COc1ccc(CNC(=O)CCNC(=O)[C@H](O)C(C)(C)CO)cc1 | – | > 200 µM | > 200 µM | – | – | – |
| CC(C)(CO)[C@@H](O)C(=O)NCCC(=O)NCc1ccc2c(c1)OCO2 | – | – | 144 µM | – | – | – |
| CC(C)(CO)[C@@H](O)C(=O)NCCC(=O)NCc1ccc(OC(F)(F)F)cc1 | – | 136 µM | > 200 µM | – | – | – |
| CC(C)(CO)[C@@H](O)C(=O)NCCC(=O)NCc1ccc(C(F)(F)F)cc1 | – | 117 µM | 107 µM | – | – | – |
| CC(C)(CO)[C@@H](O)C(=O)NCCC(=O)NCc1cccc(C(F)(F)F)c1 | – | 156 µM | > 200 µM | – | – | – |
| CN(C)c1cccc2c(S(=O)(=O)NCCCCCNC(=O)CCNC(=O)[C@H](O)C(C)(C)CO)cccc12 | – | – | > 200 µM | – | – | – |
| CCCCCNC(=O)CCNC(=O)[C@H](O)C(C)(C)CO | – | 7.5 µM | 182 µM | – | – | – |
| CCCNC(=O)CCNC(=O)[C@H](O)C(C)(C)CO | – | – | 199 µM | – | – | – |

More lines, main results first:

| metabolised at 10 min, 200 µM [3] | SMILES | IC50 [1] | IC50 [2] | IC50 [4] | selectivity ratio [5] | IC50 [6] |
| --- | --- | --- | --- | --- | --- | --- |
| 5% | CC(C)CCNC(=O)CCCNC(=O)[C@H](O)C(C)(C)CO | – | 8.9 µM | – | – | – |
| 5% | CC(C)(CO)[C@@H](O)C(=O)NCCCC(=O)NCC1CC1 | – | 12 µM | – | – | – |
| 5% | CC(C)(CO)[C@@H](O)C(=O)NCCCC(=O)NCC1CCCCC1 | 3.3 µM | 2.1 µM | 113 µM | 54 | > 200 µM |
| 5% | CCSCCNC(=O)CCCNC(=O)[C@H](O)C(C)(C)CO | 1.9 µM | 2 µM | > 200 µM | > 100 | 169 µM |
| 5% | CSCCCNC(=O)CCCNC(=O)[C@H](O)C(C)(C)CO | – | 7.7 µM | – | – | – |
| 5% | CC(C)(CO)[C@@H](O)C(=O)NCCCC(=O)NCCc1ccccc1 | – | 2.1 µM | 99 µM | 47 | 139 µM |
| 5% | CC(C)(CO)[C@@H](O)C(=O)NCCCC(=O)NCc1ccccc1 | 4.7 µM | 6.1 µM | – | – | > 200 µM |
| 5% | COc1cccc(CNC(=O)CNC(=O)[C@H](O)C(C)(C)CO)c1 | > 200 µM | > 200 µM | – | – | – |
| 5% | CN(C)c1cccc2c(S(=O)(=O)NCCCCCNC(=O)CNC(=O)[C@H](O)C(C)(C)CO)cccc12 | – | 155 µM | – | – | 157 µM |
| 5% | CCCNC(=O)CCCNC(=O)[C@H](O)C(C)(C)CO | – | 13 µM | – | – | – |
| 25% | CCCCNC(=O)CCCNC(=O)[C@H](O)C(C)(C)CO | – | 11 µM | – | – | – |
| 5% | CCCCCNC(=O)CCCNC(=O)[C@H](O)C(C)(C)CO | 2.2 µM | 3.9 µM | 192 µM | 49 | 195 µM |
| 5% | CCCCCCNC(=O)CCCNC(=O)[C@H](O)C(C)(C)CO | 14 µM | 8 µM | – | – | 199 µM |
| 5% | CCCCCCCNC(=O)CCCNC(=O)[C@H](O)C(C)(C)CO | – | 11 µM | – | – | – |
| 5% | CC(C)CNC(=O)CCCNC(=O)[C@H](O)C(C)(C)CO | – | 11 µM | – | – | – |
| 5% | CCCNC(=O)CNC(=O)[C@H](O)C(C)(C)CO | – | 13 µM | – | – | – |
| 25% | CCCCNC(=O)CNC(=O)[C@H](O)C(C)(C)CO | – | 5.3 µM | – | – | – |
| 5% | CCCCCNC(=O)CNC(=O)[C@H](O)C(C)(C)CO | 14 µM | 7 µM | – | – | 142 µM |
| 5% | CCCCCCNC(=O)CNC(=O)[C@H](O)C(C)(C)CO | 7.9 µM | 4.7 µM | 126 µM | 27 | 104 µM |
| 5% | CCCCCCCNC(=O)CNC(=O)[C@H](O)C(C)(C)CO | – | 46 µM | – | – | – |
| 5% | CC(C)CNC(=O)CNC(=O)[C@H](O)C(C)(C)CO | – | 18 µM | – | – | – |
| 5% | CC(C)CCNC(=O)CNC(=O)[C@H](O)C(C)(C)CO | – | 12 µM | – | – | – |
| 5% | CC(C)(CO)[C@@H](O)C(=O)NCC(=O)NCC1CC1 | – | 6.4 µM | – | – | 183 µM |
| 5% | CC(C)(CO)[C@@H](O)C(=O)NCC(=O)NCC1CCCCC1 | 140 µM | 164 µM | – | – | – |
| 5% | CCSCCNC(=O)CNC(=O)[C@H](O)C(C)(C)CO | 11 µM | 10 µM | – | – | 200 µM |
| 5% | CSCCCNC(=O)CNC(=O)[C@H](O)C(C)(C)CO | – | 38 µM | – | – | – |
| 5% | CC(C)(CO)[C@@H](O)C(=O)NCC(=O)NCCc1ccccc1 | – | 3.4 µM | 53 µM | 16 | 135 µM |
| 5% | CC(C)(CO)[C@@H](O)C(=O)NCC(=O)NCc1ccccc1 | 127 µM | 122 µM | – | – | > 200 µM |
| 5% | COc1ccc(CNC(=O)CNC(=O)[C@H](O)C(C)(C)CO)cc1 | 71 µM | 26 µM | – | – | 189 µM |
